Assay results as given in PMC10790741 (Journal of Pharmacy & Bioallied Sciences, 2023).
“Also recorded” adds a separate entry of the source.

System: male albino mice
Test: Neurotoxicity, rotarod test
Type: in vivo
Details: 0.5 and 4 h
How it was run: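 Male albino mice (25–30 g) were trained on a rotating rod (3.2 cm outer diameter, 10 rpm). Test compound was given at 30, 100 and 300 mg/kg, and mice were checked at 0.5 and 4 h. Neurotoxicity was failure to keep balance on the rod for 1 min, across three trials. The toxic dose was the dose at which 50% of animals fell.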

Structure (SMILES)	Neurotoxicity (result in words)
COc1ccc2ccc(C(/C=C/c3c[nH]c4ccccc34)N3C=CC(C(=O)O)C=C3)cc2c1 (centres unmarked) [5g, (E)-1-(3-(1H-indol-3-yl)-1-(7-methoxynaphthalen-2-yl)allyl)-1,4-dihydropyridine-4-carboxylic acid]	neurotoxic; also recorded: motor impairing
Cc1ccc2ccc(C(/C=C/c3c[nH]c4ccccc34)N3C=CC(C(=O)O)C=C3)cc2c1 (centres unmarked) [5i, (E)-1-(3-(1H-indol-3-yl)-1-(7-methylnaphthalen-2-yl)allyl)-1,4-dihydropyridine-4-carboxylic acid]	neurotoxic
